Source: publication PMC5679012 (Chemistry (Weinheim an der Bergstrasse, Germany), 2017)

Assay: CO release kinetics by increase of fluorescence intensity in DMSO/PBS
Format: physicochemical
Settings: fluorescence increase (450 nm); 100 μM; DMSO/PBS (pH = 7.4) 4:1, 37 °C
Procedure, shortened: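 Test compounds of scaffolds I and II were dissolved in DMSO/PBS (pH 7.4, 4:1) at 100 μM final and held at 37 °C. CO release was tracked as the rise in fluorescence intensity at 450 nm, read at successive time points. Each experiment was repeated three times independently.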

Question: Which “k, CO release rate” value does the source give for `C#CC(C)(C)NC(=O)C1=C2C(=C(c3ccccc3)C1=O)c1cccc3cccc2c13` [BW-CO-111] here?
Answer: 3.31 ± 0.28 h⁻¹

Question: What about the “t1/2, half-life for CO release” value of the same compound?
Answer: ~12 min
